Screens from PubChem.
Shown are actives, neighbours in structure and some others; about 4.8% of the full set was active somewhere.
HSF1 activator: increases HSF-1 driven luciferase reporter signal; NIH3T3-HGL HSF-1 luciferase reporter, MG132, 8 h; 100% = twice DMSO control signal; activation, % at 9 µM; hit rate 1.7% among 300,000; AID 504408;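 active means mean replicate activation of at least 50% with a set share of replicates each reaching 50%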;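 further: 0% = median of the neutral control wells and 100% = twice that signal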
697 NFkB inh: lowers PMA/ionomycin-induced NF-kB signal in 697 B cells; 697 B-cell NF-kB luciferase reporter, 16 h; inhibition, % at 4 µM; hit rate 0.33% among 330,000; in the data active means inhibition above about 35%
HSF1 inhib: HSF1 inhibition; activity change, negative = inhibition, % at 7.5 µM (by protocol); hit rate 0.77% among 300,000; NIH3T3-HGL HSE-luciferase, MG132-induced, luminescence 8 h; stronger effect = lower value;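 active means more than half of replicate wells show activity change below -50%, luminescence cut by over half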;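 further: luciferase reports HSF-1 transcriptional activity via heat shock element; 0% = median of DMSO wells and -100% = zero luminescence signal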
Jurkat NFkB inh: inhibitors of the PMA/ionomycin-induced NF-kB reporter in Jurkat cells. PMA/ionomycin-induced NF-kB luciferase reporter, luminescence. inhibition, % at 4 µM. hit rate 0.53% among 330,000. AID 435003; in the data active means inhibition above about 50%
T cruzi inh: T. cruzi replication inhibition. inhibition, % (no concentration beside the values). hit rate 1.4% among 300,000. T. cruzi beta-gal in NIH3T3, luminescence, 90 h. AID 1885;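 active means mean inhibition across valid replicates above about 55%, limit read from the data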;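 further: signal also drops with host cell toxicity which is not excluded here; 0% = plate median of DMSO wells and 100% = zero luminescence signal; higher percent means less beta-gal luminescence so fewer parasites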
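Assay system: NIH/3T3 host cells with β-galactosidase reporter T. cruzi; input: 5,000 host fibroblasts per well; compound: single 50 nL compound addition per well in DMSO; timing: ≥90 h infection period, 3 h prior cell attachment; measured by: GalScreen β-gal luminescence, detergent lysis, 60 min; evaluation: percent inhibition of parasite-derived β-gal signal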
GPR7 antagonist: antagonists of human GPR7 (neuropeptides B/W receptor 1); P48145; GPR7-expressing cells, fluorescence antagonist assay; inhibition, % at 4.4 µM; hit rate 1.1% among 290,000; in the data active means inhibition above about 16%, passing the limit was not always enough;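 further: cells stimulated with the agonist NPW; 0% = agonist with vehicle and 100% = vehicle without agonist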
Target sequence (P48145 whole entry, looked up): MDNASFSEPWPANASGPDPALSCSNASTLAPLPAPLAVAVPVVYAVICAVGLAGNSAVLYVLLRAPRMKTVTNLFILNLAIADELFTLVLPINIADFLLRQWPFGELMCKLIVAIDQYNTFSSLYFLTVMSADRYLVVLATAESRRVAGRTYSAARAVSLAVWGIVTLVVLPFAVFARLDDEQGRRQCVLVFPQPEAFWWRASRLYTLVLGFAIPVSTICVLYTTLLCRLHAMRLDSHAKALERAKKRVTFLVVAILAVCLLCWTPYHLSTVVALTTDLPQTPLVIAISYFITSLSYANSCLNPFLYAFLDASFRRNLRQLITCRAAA
An asterisk follows results filed as active; . = no result shown.

SMILES | HSF1 activator | 697 NFkB inh | HSF1 inhib | Jurkat NFkB inh | T cruzi inh | GPR7 antagonist
NC(=O)c1ccccc1OCC(=O)N1CCCC1c1ccc2c(c1)OCCCO2 (stereo not given) | . | 4 | . | 6 | . | .
CC1(C)CC(Nc2ccc(Nc3ccccc3)cc2)CC(C)(C)N1 | 5 | . | -3 | . | 65* | -1
COc1cccc(-n2c(N)c(-c3nc4ccccc4[nH]3)sc2=S)c1 | -66 | 4 | -55* | -1 | 21 | -7
O=C(Cc1ccc(Cl)cc1Cl)OCC(=O)N1CCCCC1 | -7 | 3 | 2 | 15 | -10 | -6
CC1CCN(c2ccc(-c3cccc(NC(=O)c4ccco4)c3)nn2)CC1 | 21 | -151 | 5 | -62 | 27 | .
COc1ccc2[nH]c3c(N4CCc5ccccc5C4)ncnc3c2c1 | 64* | -81 | 71 | 35 | 7 | 13
CC1=CC(=C(C#N)c2nc3ccccc3s2)C=C(C)N1Cc1ccco1 | 5 | 1 | -3 | -14 | 64* | 11
COCCNC(=O)CN1C(=O)COc2ccc(S(=O)(=O)N3CC(C)CC(C)C3)cc21 (stereo not given) | -1 | 3 | -7 | 6 | -4 | -8
Cc1ccc(-n2nnnc2SCC(=O)c2cc(C)n(CC3CCCO3)c2C)cc1 (stereo not given) | 32 | -35 | 8 | -1 | 58* | .
COc1ccc2c(c1)N(S(=O)(=O)c1ccccc1)CCC2=O | -2 | -25 | -5 | -6 | -4 | 1
CCn1c(=O)c(C(=O)Nc2ccccc2)c(O)c2ccccc21 | 6 | -21 | -6 | -23 | 0 | -8
O=C(c1cccnc1)N1CCCC(Nc2ccc(F)cc2)C1 (stereo not given) | -13 | 18 | -5 | 9 | -3 | -3
Cc1cccn2c(=O)c3cc(C(N)=S)c(=N)n(CCCN4CCOCC4)c3nc12 | 3 | 11 | 5 | 8 | 24 | -11
COCCn1nnnc1C(c1ccccc1OC)N1CCc2ccccc2C1 (stereo not given) | 95* | 18 | 50 | 19 | 29 | -4
CCn1c(CNc2cccc(Cl)c2)nnc1SCc1ccccc1 | 15 | -20 | 2 | 12 | 6 | 19*
CCn1c(=O)c2cc(C(=O)N(C)c3ccccc3F)sc2c2ccccc21 | 4 | 13 | 2 | 0 | 69* | -9
Cc1ccc(/C=c2\s/c(=C(/C#N)C(=O)N3CCCC3)n(Cc3ccco3)c2=O)s1 | 90* | -34 | 50 | 6 | -16 | 9
CC1=NN(C(=O)CCc2ccc3c(c2)OCO3)C(O)(C(F)(F)F)C1 (stereo not given) | 7 | 3 | -2 | -5 | 3 | -20
C/C(N)=C(/C#N)C(=O)CSc1cc(C)c2cc(C)cc(C)c2n1 | 20 | -18 | 11 | -12 | 62* | 6
CCOC(=O)c1nc2sc(C)c(C)c2c(=O)[nH]1 | -9 | 6 | -12 | 8 | -7 | -10
O=C(SCC(O)C(O)CS)c1cccs1 (stereo not given) | -2 | -6 | 7 | -11 | -6 | .
O=C(NCCc1cccc(C(F)(F)F)c1)C1CCC(=O)N(C2CC2)C1 (stereo not given) | 7 | 13 | -6 | 8 | -9 | 0
COc1ccc(C=O)cc1Cn1ccnc1 | 8 | 11 | 1 | 18 | -15 | -1
CS(=O)(=O)c1ccc(S(=O)CC(=O)OCc2ccccc2)c([N+](=O)[O-])c1 (stereo not given) | -94 | . | -94* | . | 56* | -2
CCOCCn1cnc2sc(C(=O)NCCCN3CCOCC3)c(C)c2c1=O | 13 | 1 | 6 | -6 | 1 | -11
SMILES | HSF1 activator | 697 NFkB inh | HSF1 inhib | Jurkat NFkB inh | T cruzi inh | GPR7 antagonist
C=CCN(C(=O)c1cccc(N2C(=O)C3CC=CC(C)C3C2=O)c1)c1ccccc1 (stereo not given) | -6 | 4 | -1 | -4 | 4 | -1
COc1ccc(OCC(=O)NNC(=O)Cn2c(=O)cnc3ccccc32)cc1 | . | 16 | . | 5 | . | .
COc1ccc(Br)cc1/C=N/n1nnnc1N | 13 | 12 | -2 | -1 | -7 | 2
Cc1cccc(NC(=O)c2nc[nH]c2C(=O)NCCCNC(=O)c2[nH]cnc2C(=O)Nc2cccc(C)c2)c1 | . | 21 | . | -21 | . | .
COc1ccc(-c2csc3ncnc(N4CCN(S(=O)(=O)c5ccc(C)c(C)c5)CC4)c23)cc1 | -7 | 6 | 0 | 10 | 55* | .
CCOC(=O)C(NC(=O)Nc1ccccc1)(OCC)C(F)(F)F (stereo not given) | 3 | 15 | -3 | 8 | -8 | -18
